Most compounds without a hit are left out; they make up all but 2.8% or so of the library.
Calpain2 inh – calpain II (pig) inhibition. AID 1236. inhibition, % at 16 µM. purified calpain II, fluorogenic peptide substrate, 30 min. 220,000 compounds, 0.37% hits;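 active = inhibition above about 50%, limit read from the data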
Arbovirus inh – blocks arbovirus infection; arbovirus infection cell-based antiviral screen; inhibition, % at 10 µM; 200,000 compounds, 0.37% hits; in the data active = inhibition above about 30%
Bim-Mcl-1 – human Bim-Mcl-1 interaction inhibition. Q07820. Bead-based flow cytometry, Bim peptide-Mcl-1 binding. inhibition, % at 10 µM. 190,000 compounds, 0.1% hits; in the data active = inhibition above about 40%;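 also: 0% = no compound tracer wells and 100% = peptide blocker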
Target sequence (Q07820 whole entry, looked up): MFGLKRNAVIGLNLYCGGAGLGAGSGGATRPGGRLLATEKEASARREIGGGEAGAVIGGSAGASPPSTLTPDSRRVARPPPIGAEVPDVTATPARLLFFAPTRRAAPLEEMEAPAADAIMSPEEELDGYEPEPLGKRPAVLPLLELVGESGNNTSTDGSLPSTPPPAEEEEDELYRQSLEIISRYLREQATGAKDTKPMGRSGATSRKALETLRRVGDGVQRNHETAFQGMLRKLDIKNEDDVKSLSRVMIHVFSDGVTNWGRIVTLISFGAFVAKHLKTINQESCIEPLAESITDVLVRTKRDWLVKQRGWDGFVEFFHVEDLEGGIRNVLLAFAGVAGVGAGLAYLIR
Calb biofilm kill – mixture kills Candida albicans biofilm cells; C. albicans biofilm persisters + clotrimazole, fluorescence viability; primary screen in compound mixtures of four per well; inhibition, % at 7.6 µM; 120,000 compounds, 0.02% hits;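 active = inhibition above 30.3% in the primary screen of four-compound pools, then above 30% when the compound was retested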;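 also: compounds exposed to preformed 24 h biofilms for 48 h; 0% = untreated biofilm control and 100% = clotrimazole plus chlorhexidine kill blank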
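Test system: C. albicans biofilms. Buffer or medium: RPMI/MOPS medium, pH 7.0. Timing: 48 h compound exposure at 37 °C. Technique: Alamar Blue fluorescence. Evaluation: percent inhibition of biofilm viability.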
Mcl1-Noxa inh – Mcl-1/Noxa interaction inhibition; Q07820; TR-FRET Mcl-1/Noxa peptide binding, 2 h; inhibition, % at 21.7 µM; 220,000 compounds, 1.5% hits; AID 1022;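 active = compounds that cut the protein-peptide binding signal by more than 50% relative to plate controls in a single-dose test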;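 also: His-tagged Mcl-1 with rhodamine Noxa BH3 peptide and terbium anti-His antibody; 0% = Mcl-1 plus Noxa peptide wells and 100% = peptide-only wells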
Mcl1-Bid inh – Mcl-1/Bid interaction inhibition. inhibition, % at 21.7 µM. Q07820. TR-FRET Mcl-1/Bid-Dy647 peptide binding, 1536-well. AID 1021. 220,000 compounds, 0.97% hits;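 active = compounds that cut the binding signal by more than half at the single screening dose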;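 also: His-tagged Mcl-1 with europium anti-His antibody binding Bid BH3 peptide; 0% = Mcl-1 plus peptide wells and 100% = peptide-only wells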
* = called active by the depositor; . = no result shown.

SMILES	Calpain2 inh	Arbovirus inh	Bim-Mcl-1	Calb biofilm kill	Mcl1-Noxa inh	Mcl1-Bid inh
COCCn1c(-c2ccccc2)cnc1SCC(=O)Nc1cccc2ccccc12	3	38*	-2	-12	19	-10
COc1cc(/C=N/NC(=O)COc2ccc(-n3cnnn3)cc2)ccc1OCC(N)=O	-5	.	.	8	9	9
CCCOc1cc(C)c(S(=O)(=O)NC2CC(C)(C)NC(C)(C)C2)cc1C	2	-24	-11	15	8	-34
O=C(O)c1ccc2c(=O)n3cc(C(=O)c4ccccc4O)cc(Cl)c3nc2c1	-1	.	.	16	60*	-94
COc1cc(/C=N/n2cc(-c3ccccc3)[nH]c2=S)cc(OC)c1O	-19	.	.	8	41	-17
COc1ccccc1-c1nnc(SCC(=O)Nc2c(Cl)cccc2Cl)o1	-4	-10	3	.	2	-17
CCc1nc(SCc2ccc(F)cc2)[nH]c(=O)c1C#N	-10	40*	-1	15	-2	20
NC(N)=N/N=C/c1ccc(Cl)cc1Cl	-12	.	.	17	-2	51*
CCOC(=O)N1CCN(c2nc(C)c3c(n2)CCCC3=O)CC1	10	2	0	.	27	71*
Cc1sc2ncnc(NC3CCN(Cc4ccccc4)CC3)c2c1C	7	-2	0	7	9	-6
Cc1ccc(Nc2ncccc2C(=O)NCc2cccs2)c(C)c1	19	-24	-2	.	-15	-30
O=C1c2cccnc2C(Nc2ccccc2Br)N1Cc1ccco1 (stereo not drawn)	-24	1	0	12	8	-15
O=C(NCCN1CCOCC1)c1ccc2c(c1)N(Cc1ccccc1)C(=O)CS2	0	9	-1	.	9	-7
CCOC(=O)c1c(C)oc2c1c(C(c1cccnc1)N1CCCCC1)c(O)c1ccccc12 (stereo not drawn)	-18	-46	0	.	98*	60*
CCN(CC)c1ccc(NC(=O)CCNC(=O)c2ccco2)cc1	-7	-5	-1	20	79*	-74
CN(C)/C=N/C(=S)Nc1ccc(Cl)cc1Cl	4	0	0	10	12	-33
CCN(CC)S(=O)(=O)c1ccc(C)c(NC(=S)NNC(=O)C2CC2)c1	76*	3	-12	8	14	-38
COc1ccc(C(=O)N=S2CCN(C(=O)c3ccc(Cl)cc3)CC2)cc1	9	.	.	11	7	0
O=C(CCC(=O)c1ccccc1)NCc1ccccc1	19	.	.	18	-2	-10
CC(Nc1ccccc1)c1cc(Cl)ccc1O (stereo not drawn)	-13	1	-39	9	-20	-25
COC(=O)/C(=N/Nc1ccccc1OC)N1CCCc2ccccc21	29	.	.	38	13	-70
COc1cccc(/C=C2/SC(=O)N(CC(=O)N3CCc4ccccc4C3)C2=O)c1OCC(=O)O	5	7	7	.	3	-12
CCn1c(=O)n(CC(=O)Nc2ccc(F)cc2)c(=O)c2ccccc21	-25	-1	-4	10	-1	0
O=C1N(Cc2cccc(Cl)c2)C[C@@H]2C[C@@H](c3ccc4nonc4c3)N3CCC[C@@]123	13	-10	-1	15	6	-12
C=CCNc1nc(-c2cc3ccccc3o2)cs1	18	12	0	19	19	55*
SMILES	Calpain2 inh	Arbovirus inh	Bim-Mcl-1	Calb biofilm kill	Mcl1-Noxa inh	Mcl1-Bid inh
CCOc1cc(/C=N/N=C2/NC(=O)C(CC(=O)O)S2)ccc1OCc1ccc(Cl)cc1Cl (stereo not drawn)	-95	6	3	8	55*	-56
O=C(/C=C1\NC2(CCCC2)Cc2ccccc21)C(=O)N/N=C/c1ccc(O)c(O)c1	-46	-20	0	13	89*	-58
C=CCNC(=O)/C(=C\c1ccc(Br)cc1)NC(=O)c1ccccc1OC	-9	1	0	14	3	-19
Cc1ccccc1C(=O)NC(=S)Nc1sc2c(c1C#N)CCCC2	-104	8	-3	.	6	93*
CCN1CCN(Cc2ccc(NC(=O)c3cc(NC(=O)C4=NN(c5ccccc5)C(=O)C4)cc(OC)c3)cc2C(F)(F)F)CC1	-56	.	.	11	69*	-39
COc1cc(/C=C(\C#N)c2ccccn2)cc(OC)c1O	5	.	.	19	14	-136
Cc1[nH]c2ccccc2c1/C=N/NC(N)=S	21	.	.	17	6	-38
O=C(CO/N=C/c1cccc([N+](=O)[O-])c1)Nc1ccc2ccccc2c1	-17	11	5	.	-2	-43
CCc1nnc(NS(=O)(=O)c2ccc(N=CC3=C(O)CC(C)(C)CC3=O)cc2)s1	21	0	44*	7	-7	-44
COc1ccc(CNc2cc([N+](=O)[O-])ccc2OC)cc1	4	-5	2	.	11	-14
CCOc1ccc2nc(NC(=O)c3cccc(-c4cc5ccccc5oc4=O)c3)sc2c1	-16	-33	-6	14	76*	84*
COc1ccc(-c2nn3c(COc4ccccc4)nnc3s2)cc1OC	-28	4	-2	.	-15	-2
CCCCCCCN1C/C=C\C(c2ccc(OC)cc2)N(Cc2ccc(F)cc2)C(=O)[C@H]1Cc1ccccc1 (stereo partly drawn)	11	.	.	19	-19	-53
CCOC(=O)c1cn(CC)c2ccc(S(=O)(=O)N3CCC(C)CC3)cc2c1=O	21	6	-2	.	43	19
O=C(c1cc([N+](=O)[O-])ccc1N1CCCCC1)N1CCCC1	19	-2	-12	10	8	-10
CCc1nnc(NS(=O)(=O)c2ccc(NC(=O)c3cc4ccccc4oc3=O)cc2)s1	-8	13	-7	10	64*	8
CCN(CC)c1ccc(C(=O)OCC(=O)Nc2ccc3[nH]c(=O)[nH]c3c2)cc1	-10	5	2	-10	55*	-43
OC(CN1CCN(c2ccccc2)CC1)c1c[nH]c2ccccc12 (stereo not drawn)	-10	7	0	.	6	-55
CCOc1ccc(CN2CCN(C(=O)c3cccc(F)c3)CC2)cc1	-9	7	0	-14	36	66*
CC(C)c1ccccc1NC(=S)NN(Cc1ccccc1)c1ccccc1	50*	-16	-3	.	8	-73
O=S(=O)(Nc1nc2ccccc2nc1N1CCN(c2ccccc2F)CC1)c1ccc(Cl)cc1	-68	-39	-2	.	-3	23
O=C(/C=C/c1ccc2c(c1)OCO2)Nc1ccc(Cl)cn1	-52	-33	-2	15	17	63*
COCCCN=C1NN=C(c2cc(C)n(-c3ccccc3)c2C)CS1	-17	3	-9	13	11	-12

High-throughput results from PubChem BioAssay.
